The results in this text go back to ChEMBL document CHEMBL4118112, “Synthesis and Evaluation of the First Fluorescent Antagonists of the Human P2Y2 Receptor Based on AR-C118925” (J Med Chem, 2018).

For orientation: Kd means the constant that tells how readily two partners part at equilibrium. In general, pKb refers to −log10 of the Kb, conventionally taken in molar units. As usually defined, the inhibition is how much of the control response was suppressed. A word on the Ki: it is a measure of affinity in units of concentration, obtained from inhibition or displacement.

Active and inactive are the calls of the source. No cut-off for these calls is given here.

Data set [1] addresses T1, P2Y purinoceptor 2 (Homo sapiens, UniProt P41231). As to the kind of experiment: Binding affinity to recombinant human N-terminal NLuc-tagged P2Y2R expressed in human 1321N1 cells at 10 uM incubated for 1 hr in presence of AR-C118925 by furimazine-based NanoBRET assay. The class given is cell-based. The method in brief: (§1)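 N-terminally NanoLuc-tagged hP2Y2R was stably expressed in 1321N1 cells. Cells were treated with increasing concentrations of fluorescent conjugate, or a fixed 10 µM for screening, with or without 10 µM AR-C118925 to define nonspecific binding. Furimazine substrate was then added and the BRET signal read. pKd came from saturation binding curves; mean ± SEM of separate experiments.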
(In BRET a luciferase serves as donor, and the signal depends on an acceptor being close.)

Data set [2] concerns the target T1, P2Y purinoceptor 2. As to the kind of experiment: Binding affinity to recombinant human N-terminal NLuc-tagged P2Y2R expressed in human 1321N1 cells incubated for 1 hr in presence of AR-C118925 by furimazine-based NanoBRET assay. The class given is cell-based. The essentials: as §1
The target in data set [3] is T1, P2Y purinoceptor 2. As to the kind of experiment: Antagonist activity at human P2Y2R expressed in human 1321N1 cells assessed as inhibition of UTPgammaS-activated calcium-mobilization preincubated for 45 mins measured every 1.52 secs for 200 secs after the addition of UTPgammaS at 15 secs by fluo-4AM-based fluorescence assay. The class given is functional, cell-based. The method in brief: (§2)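 hP2Y2R in 1321N1 astrocytoma cells. Calcium mobilization was driven by UTPγS. Single-concentration lines: compound at 10 µM, inhibition scored against the 0.1 µM UTPγS response (n=3). For the pKb line, the UTPγS concentration-response curve was run with a single antagonist concentration added, and pKb was calculated from the curve shift with the Gaddum equation.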

Data set [4] deals with T1, P2Y purinoceptor 2. In words: Displacement of (E)-2-((5-(7-Chloro-2-((3-((2-(6-(3-(5,5-difluoro-7,9-dimethyl-5H-5-lambda4,6-lambda4-dipyrrolo[1,2-c:2,1-f ][1,3,2]diazaborinin-3-yl)-propanamido)hexanamido)ethyl)amino)-3-oxopropyl)amino)-4Hbenzo[5,6]cyclohepta[1,2-d]thiazol-4-yl)-2-oxo-4-thioxo-3,4-dihydropyrimidin-1(2H)-yl)methyl)-N-(1H-tetrazol-5-yl)thiazole-4-carboxamide from human N-terminal NLuc-tagged P2Y2R expressed in human 1321N1 cells incubated for 1 hr by furimazine-based NanoBRET assay. The class given is cell-based. The essentials: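 Competition binding in 1321N1 cells expressing N-terminal NanoLuc-hP2Y2R. The fluorescent tracer was used at 1 µM (or the bodipy A tracer at 100 nM) against increasing concentrations of unlabeled ligand. After furimazine addition the BRET signal was read and pKi estimated; mean ± SEM of separate experiments.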

Data set [5] addresses T1, P2Y purinoceptor 2. In words: Antagonist activity at human P2Y2R expressed in human 1321N1 cells assessed as inhibition of UTPgammaS-activated calcium-mobilization at 10 uM preincubated for 45 mins measured every 1.52 secs for 200 secs after the addition of UTPgammaS at 15 secs by fluo-4AM-based fluorescence assay relative to UTPgammaS. It counts as functional, cell-based. The essentials: as §2

The target of data set [6] is T1, P2Y purinoceptor 2. In words: Antagonist activity at human P2Y2R expressed in human 1321N1 cells assessed as inhibition of UTPgammaS-activated calcium-mobilization at 10 uM preincubated for 45 mins measured every 1.52 secs for 200 secs after the addition of UTPgammaS at 15 secs by fluo-4AM-based fluorescence assay. The class given is functional, cell-based. The method in brief:
as §2

A short description of data set [7]: Drug uptake in human 1321N1 cells assessed as intracellular fluorescence at 100 nM after 30 mins by confocal microscopy. The class given is ADME, cell-based. The settings on record: 0.5 h, 0.1 µM. The method in brief: (§3)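 1321N1 astrocytoma cells expressing untagged hP2Y2R were given 100 nM fluorescent ligand and incubated 30 min at 37°C, with or without 10 µM AR-C118925 (1). Single equatorial confocal images were then taken with the fluorescent ligand and/or antagonist still present. Membrane and intracellular fluorescence were examined; images are representative of 4 experiments.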

Data set [8] has as its target T1, P2Y purinoceptor 2. As to the kind of experiment: Binding affinity to human P2Y2R expressed in human 1321N1 cells assessed as localized membrane fluorescence at 100 nM after 30 mins by confocal microscopy. It counts as cell-based. The essentials:
as §3

For data set [9], the target named is T1, P2Y purinoceptor 2. In words: Binding affinity to human P2Y2R expressed in human 1321N1 cells assessed as localized membrane fluorescence at 100 nM after 30 mins in presence of AR-C118925 by confocal microscopy. It counts as cell-based. The essentials: as §3

T1 sequence (P41231 whole entry): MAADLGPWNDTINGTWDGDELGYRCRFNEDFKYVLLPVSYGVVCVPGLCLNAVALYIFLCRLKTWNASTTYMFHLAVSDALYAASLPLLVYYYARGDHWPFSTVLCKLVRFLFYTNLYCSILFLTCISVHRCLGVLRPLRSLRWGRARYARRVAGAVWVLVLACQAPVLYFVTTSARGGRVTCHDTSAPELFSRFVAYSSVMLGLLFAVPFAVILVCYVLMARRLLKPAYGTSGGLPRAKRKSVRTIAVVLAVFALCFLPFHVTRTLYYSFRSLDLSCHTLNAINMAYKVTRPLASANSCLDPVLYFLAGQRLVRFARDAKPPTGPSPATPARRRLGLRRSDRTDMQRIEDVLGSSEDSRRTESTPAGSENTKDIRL

In the case of `Cc1cc(C)n2c1C=C1C=CC(CCC(=O)NCCNC(=O)CCNc3nc4c(s3)C=Cc3cc(Cl)ccc3C4c3cn(C)c(=O)[nH]c3=S)=[N+]1[B-]2(F)F` (configuration not stated), the result at P2Y purinoceptor 2 [1] was Active. The Kd on P2Y purinoceptor 2 [2] is 12300 nM.
For the molecule `CCOCCNc1nc2c(s1)C=Cc1cc(Cl)ccc1[C@H]2c1cn(C)c(=O)[nH]c1=S`, the pKb on P2Y purinoceptor 2 [3] lay in the range of 6.74 to 6.78. Moreover, the inhibition entry at P2Y purinoceptor 2 [4] is “Dose-dependent effect”.
Regarding `Cc1ccc2c(c1)C=Cc1cc(C)ccc1C2c1cn(Cc2cc(C(=O)NCCOCCOCCNC(=O)COc3ccc(/C=C/C4=[N+]5C(=Cc6ccc(-c7cccs7)n6[B-]5(F)F)C=C4)cc3)cc(C(=O)Nc3nnn[nH]3)c2)c(=O)[nH]c1=S`, the Kd on P2Y purinoceptor 2 [2] is 759 nM.
As for `Cn1cc(C2c3ccc(Cl)cc3C=Cc3sc(NCc4ccccc4)nc32)c(=S)[nH]c1=O` (configuration not stated), the inhibition on P2Y purinoceptor 2 [5] is less than 50%.
In the case of `CCOCCNc1nc2c(s1)C=Cc1cc(Cl)ccc1C2c1cn(C)c(=O)[nH]c1=S` (racemic), the pKb at P2Y purinoceptor 2 [3] is 6.73.
On to `COCCNc1nc2c(s1)C=Cc1cc(Cl)ccc1C2c1cn(C)c(=O)[nH]c1=S` (racemic), for which, on P2Y purinoceptor 2 [3], the pKb came out at 6.6.
With `Cc1cc(C)n2c1C=C1C=CC(CCC(=O)NCCCCCC(=O)NCCNC(=O)CCNc3nc4c(s3)C=Cc3cc(Cl)ccc3C4c3cn(C)c(=O)[nH]c3=S)=[N+]1[B-]2(F)F` (configuration not stated), the pKb at P2Y purinoceptor 2 [3] turned out to be 6.3. The outcome on P2Y purinoceptor 2 [1] was Active. The Kd on P2Y purinoceptor 2 [2] was 2140 nM. Further, on P2Y purinoceptor 2 [4], the affinity corresponds to a Ki of 398 nM and the inhibition result was “Dose-dependent effect”.
For the molecule `Cc1ccc2c(c1)C=Cc1cc(C)ccc1C2c1cn(Cc2ccc(C(=O)Nc3nnn[nH]3)o2)c(=O)[nH]c1=S`, on P2Y purinoceptor 2 [4], the inhibition entry is “Dose-dependent effect”.
Turning to `Cc1ccc2c(c1)C=Cc1cc(C)ccc1C2c1cn(Cc2cc(C(=O)NCCNC(=O)COc3ccc(/C=C/C4=[N+]5C(=Cc6ccc(-c7cccs7)n6[B-]5(F)F)C=C4)cc3)cc(C(=O)Nc3nnn[nH]3)c2)c(=O)[nH]c1=S`, the Kd at P2Y purinoceptor 2 [2] was 2750 nM.
With `O=c1ccn([C@@H]2O[C@H](COP(=O)(O)OP(=O)(O)OP(=O)(O)S)[C@@H](O)[C@H]2O)c(=O)[nH]1` (some centres not stated), at P2Y purinoceptor 2 [4], the Ki was 3470 nM and the inhibition entry is “Dose-dependent effect”.
Consider `Cc1nc2c(s1)C=Cc1cc(Cl)ccc1C2c1cn(C)c(=O)[nH]c1=S` (configuration not stated), for which the pKb on P2Y purinoceptor 2 [3] stood at 5.99. For the same molecule, at P2Y purinoceptor 2 [4], the Ki is 1550 nM and the inhibition result is “Dose-dependent effect”.
With `Cn1cc(C2c3ccc(Cl)cc3C=Cc3sc(N4CCCCC4)nc32)c(=S)[nH]c1=O` (configuration not stated), the inhibition at P2Y purinoceptor 2 [5] was less than 50%.
For `Cc1cc(C)n2c1C=C1C=CC(CCC(=O)NCCCCCC(=O)NCCOCCOCCNC(=O)CCNc3nc4c(s3)C=Cc3cc(Cl)ccc3C4c3cn(C)c(=O)[nH]c3=S)=[N+]1[B-]2(F)F` (configuration not stated), on P2Y purinoceptor 2 [1], the outcome was Active. The Kd at P2Y purinoceptor 2 [2] is 4170 nM.
As to `Cn1cc(C2c3ccc(Cl)cc3C=Cc3sc(Nc4ccccc4)nc32)c(=S)[nH]c1=O` (configuration not stated), the inhibition on P2Y purinoceptor 2 [5] is less than 50%.
Still for that read-out and setting: the figure for `Cc1ccc2c(c1)C=Cc1cc(C)ccc1C2c1cn(C)c(=O)[nH]c1=S` is less than 50%.
Regarding `O=C(CCCCCNC(=O)COc1ccc(/C=C/C2=[N+]3C(=Cc4ccc(-c5cccs5)n4[B-]3(F)F)C=C2)cc1)NCCNC(=O)CCNc1nc2c(s1)C=Cc1cc(Cl)ccc1C2c1cn(Cc2nc(C(=O)Nc3nnn[nH]3)cs2)c(=O)[nH]c1=S` (configuration not stated), the dissociation constant (Kd) on P2Y purinoceptor 2 [2] was 129 nM. Moreover, the pKb at P2Y purinoceptor 2 [6] worked out at 5.69. In addition, the Drug uptake result in [7] is given as “Not Active”. Also, the result at P2Y purinoceptor 2 [8] was Active. Further, the outcome on P2Y purinoceptor 2 [9] was inactive.
Regarding `Cc1cc(C)n2c1C=C1C=CC(CCC(=O)NCCNC(=O)CCNc3nc4c(s3)C=Cc3cc(Cl)ccc3C4c3cn(Cc4nc(C(=O)Nc5nnn[nH]5)cs4)c(=O)[nH]c3=S)=[N+]1[B-]2(F)F` (configuration not stated), the Kd at P2Y purinoceptor 2 [2] is 89.1 nM.
For the molecule `CCOCCNc1nc2c(s1)C=Cc1cc(Cl)ccc1[C@@H]2c1cn(C)c(=O)[nH]c1=S`, the pKb at P2Y purinoceptor 2 [3] is less than 5. Further, the inhibition entry at P2Y purinoceptor 2 [4] was “Dose-dependent effect”; on P2Y purinoceptor 2 [5], less than 50%.
For the molecule `COCCNc1nc2c(s1)C=Cc1cc(Cl)ccc1C2c1cn(C)c(=O)[nH]c1=S` (stereo in doubt; 21), the pKb at P2Y purinoceptor 2 [3] amounted to 5.82.
Still for that read-out and setting: with `Cc1ccc2c(c1)C=Cc1cc(C)ccc1C2c1cn(Cc2nc(C(=O)O)cs2)c(=O)[nH]c1=S` the figure was 6.43.
Turning to `O=C(CCNc1nc2c(s1)C=Cc1cc(Cl)ccc1C2c1cn(Cc2nc(C(=O)Nc3nnn[nH]3)cs2)c(=O)[nH]c1=S)NCCNC(=O)COc1ccc(/C=C/C2=[N+]3C(=Cc4ccc(-c5cccs5)n4[B-]3(F)F)C=C2)cc1` (configuration not stated), at P2Y purinoceptor 2 [2], the Kd is 891 nM.
Consider `Cn1cc(C2c3ccc(Cl)cc3C=Cc3sc(NCCOc4ccccc4)nc32)c(=S)[nH]c1=O` (configuration not stated), for which the inhibition on P2Y purinoceptor 2 [5] was less than 50%.
With `O=c1[nH]c(=S)c(C2c3ccccc3CCc3ccccc32)cn1[C@@H]1O[C@H](COP(=O)(O)OP(=O)(O)C(Cl)(Cl)P(=O)(O)O)[C@@H](O)[C@H]1O`, the pKb on P2Y purinoceptor 2 [3] was 6.59. Further, at P2Y purinoceptor 2 [4], the Ki was 83.2 nM and the inhibition result was “Dose-dependent effect”.
Turning to `COCCNc1nc2c(s1)C=Cc1cc(Cl)ccc1C2c1cn(C)c(=O)[nH]c1=S` (stereo in doubt; 20), on P2Y purinoceptor 2 [3], the pKb stood at 6.63.
As to `CN1CCN(c2nc3c(s2)C=Cc2cc(Cl)ccc2C3c2cn(C)c(=O)[nH]c2=S)CC1` (configuration not stated), the inhibition at P2Y purinoceptor 2 [5] was less than 50%.
As for `Cc1ccc2c(c1)C=Cc1cc(C)ccc1C2c1cn(Cc2nc(C(=O)Nc3nnn[nH]3)cs2)c(=O)[nH]c1=S`, the pKb at P2Y purinoceptor 2 [3] was found to be 7.11. In addition, on P2Y purinoceptor 2 [4], the affinity corresponds to a Ki of 129 nM and the inhibition result is “Dose-dependent effect”.
For the molecule `Cn1cc(C2c3ccc(Cl)cc3C=Cc3sc(-c4ccccc4)nc32)c(=S)[nH]c1=O` (configuration not stated), the inhibition on P2Y purinoceptor 2 [5] was less than 50%.
For the molecule `Cn1cc(C2c3ccc(Cl)cc3C=Cc3sc(N4CCOCC4)nc32)c(=S)[nH]c1=O` (configuration not stated), the inhibition at P2Y purinoceptor 2 [5] is less than 50%.
For `Cn1cc(C2c3ccc(Cl)cc3C=Cc3sc(N)nc32)c(=S)[nH]c1=O` (configuration not stated), the pKb at P2Y purinoceptor 2 [3] amounted to 6.56.
Same read-out and setting: with `Cc1nc2c(s1)C=Cc1cc(Cl)ccc1C2c1cn(Cc2nc(C(=O)Nc3nnn[nH]3)cs2)c(=O)[nH]c1=S` (configuration not stated) the figure was 6.48.
The same measure, in the same setting: the figure for `CC(C)OCCNc1nc2c(s1)C=Cc1cc(Cl)ccc1C2c1cn(C)c(=O)[nH]c1=S` (configuration not stated) is 6.49.
As to `Cn1cc(C2c3ccc(Cl)cc3C=Cc3sc(NCCc4ccccc4)nc32)c(=S)[nH]c1=O` (configuration not stated), the inhibition at P2Y purinoceptor 2 [5] was less than 50%.
